{
  "source": "ChEMBL document CHEMBL4261487",
  "about": "“Small structural changes of the imidazopyridine diacylglycerol acyltransferase 2 (DGAT2) inhibitors produce an improved safety profile” (Medchemcomm, 2017)",
  "key": {"Rattus norvegicus [1]": {"tested_on": "Rattus norvegicus", "assay": "Unbound AUC in Wistar Han IGS rat at 10 mg/kg, po qd administered for 14 days", "format": "ADME, organism-based", "details": "in vivo, 336 h", "method_in_brief": "(§1)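 Wistar Han rats were dosed orally once daily for 14 days (exploratory, 5/sex/dose) or 1 month (toxicity, 10/sex/dose). Toxicokinetic satellite animals (3–4/sex/dose) were used, and steady-state systemic exposure is given as the mean of male and female values combined.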"}, "Rattus norvegicus [2]": {"tested_on": "Rattus norvegicus", "assay": "Unbound Cmax in Wistar Han IGS rat at 500 mg/kg, po qd administered for 14 days", "format": "ADME, organism-based", "details": "in vivo, 336 h", "method_in_brief": "as §1"}, "Canis familiaris [3]": {"tested_on": "Canis familiaris", "assay": "Toxicity in telemetered beagle dog assessed as change in blood pressure at 5 mg/kg administered via oral gavage measured over 24 hrs", "format": "organism-based, Canis lupus familiaris", "details": "in vivo"}, "Canis familiaris [4]": {"tested_on": "Canis familiaris", "assay": "Toxicity in telemetered beagle dog assessed as multiple bouts of emesis at 75 mg/kg administered via oral gavage measured within 4 hrs of dosing", "format": "organism-based, Canis lupus familiaris", "details": "in vivo"}, "Rattus norvegicus [5]": {"tested_on": "Rattus norvegicus", "assay": "Toxicity in Wistar Han IGS rat assessed as gastric ulcer at 500 mg/kg, po qd administered for 14 days", "format": "organism-based", "details": "in vivo, 336 h", "method_in_brief": "(§2)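 Wistar Han rats, daily oral dosing for 14 days (5/sex/dose) or 1 month (10/sex/dose); microscopic findings reported as incidence by sex, plus organ weights.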"}, "Canis familiaris [6]": {"tested_on": "Canis familiaris", "assay": "Unbound AUC in beagle dog at 100 to 150 mg/kg, po qd administered for 1 month", "format": "ADME, organism-based, Canis lupus familiaris", "details": "in vivo", "method_in_brief": "(§3)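 Beagle dogs were dosed orally once daily in a 14-day exploratory study or 1-month toxicity studies. Steady-state systemic exposure over the 24 h dosing interval is reported as the mean of male and female values combined.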"}, "Canis familiaris [7]": {"tested_on": "Canis familiaris", "assay": "Toxicity in telemetered beagle dog assessed as increase in diastolic pressure at 25 mg/kg administered via oral gavage measured over 24 hrs", "format": "organism-based, Canis lupus familiaris", "details": "in vivo"}, "Rattus norvegicus [8]": {"tested_on": "Rattus norvegicus", "assay": "Toxicity in Wistar Han IGS rat assessed as increase in heart weight at 60 to 300 mg/kg, po qd administered for 1 month", "format": "organism-based", "details": "in vivo", "method_in_brief": "as §2"}, "Canis familiaris [9]": {"tested_on": "Canis familiaris", "assay": "Toxicity in telemetered beagle dog assessed as change in left ventricular parameters and activity level at 5 mg/kg administered via oral gavage measured over 24 hrs", "format": "organism-based, Canis lupus familiaris", "details": "in vivo"}, "Rattus norvegicus [10]": {"tested_on": "Rattus norvegicus", "assay": "Unbound AUC in Wistar Han IGS rat at 300 mg/kg, po qd administered for 1 month", "format": "ADME, organism-based", "details": "in vivo", "method_in_brief": "as §1"}, "Rattus norvegicus [11]": {"tested_on": "Rattus norvegicus", "assay": "Unbound Cmax in Wistar Han IGS rat at 60 mg/kg, po qd administered for 1 month", "format": "ADME, organism-based", "details": "in vivo", "method_in_brief": "as §1"}, "Canis familiaris [12]": {"tested_on": "Canis familiaris", "assay": "Unbound Cmax in beagle dog […] at 75 mg/kg, po qd administered for 14 days", "format": "ADME, organism-based, Canis lupus familiaris", "details": "in vivo, 336 h", "method_in_brief": "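Exploratory 14-day dog toxicity study with daily oral dosing. Toxicokinetic exposure is reported as the mean with male and female systemic values combined.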"}, "Canis familiaris [13]": {"tested_on": "Canis familiaris", "assay": "Toxicity in beagle dog assessed as renal tubular degeneration at 300 mg/kg, po qd administered for 14 days", "format": "organism-based, Canis lupus familiaris", "details": "in vivo, 336 h"}, "Rattus norvegicus [14]": {"tested_on": "Rattus norvegicus", "assay": "Toxicity in Wistar Han IGS rat at 30 mg/kg, po qd administered for 1 month", "format": "organism-based", "details": "in vivo", "method_in_brief": "as §2"}, "Canis familiaris [15]": {"tested_on": "Canis familiaris", "assay": "Toxicity in telemetered beagle dog assessed as increase in diastolic pressure at 50 mg/kg administered via oral gavage measured during 4 hrs of post dosing", "format": "organism-based, Canis lupus familiaris", "details": "in vivo"}, "[16]": {"assay": "Oral bioavailability in beagle dog at 5 mg/kg", "format": "ADME, organism-based, Canis lupus familiaris", "details": "in vivo"}, "Rattus norvegicus [17]": {"tested_on": "Rattus norvegicus", "assay": "In vivo DGAT2 inhibition in po dosed sucrose-fed rat assessed as decrease in plasma triglyceride levels after 2 hrs", "format": "functional, organism-based", "method_in_brief": "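Rats fed a high-sucrose diet, single oral dose of test article or vehicle; plasma TG measured in tail-vein blood 2 h post dose; n = 7–8 per group; results as percent change from vehicle group, one-way ANOVA with Dunnett's test.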"}, "[18]": {"assay": "Volume of distribution at steady state in beagle dog at 1 mg/kg, iv", "format": "ADME, organism-based, Canis lupus familiaris", "details": "in vivo, read-out: Vdss", "method_in_brief": "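Male Beagle dogs, single iv dose, crystalline form of compound; value is the mean of two experiments.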"}, "Canis familiaris [19]": {"tested_on": "Canis familiaris", "assay": "Unbound AUC in beagle dog at 30 mg/kg, po qd administered for 1 month", "format": "ADME, organism-based, Canis lupus familiaris", "details": "in vivo", "method_in_brief": "as §3"}, "Canis familiaris [20]": {"tested_on": "Canis familiaris", "assay": "Unbound Cmax in beagle dog at 30 mg/kg, po qd administered for 1 month", "format": "ADME, organism-based, Canis lupus familiaris", "details": "in vivo", "method_in_brief": "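One-month dog toxicity study with once-daily oral dosing. Toxicity groups were 2/sex/dose, and unbound peak exposure was taken from toxicokinetic sampling.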"}, "Canis familiaris [21]": {"tested_on": "Canis familiaris", "assay": "Toxicity in telemetered beagle dog assessed as increase in heart rate at 50 mg/kg administered via oral gavage measured up to 9 hrs of post dosing", "format": "organism-based, Canis lupus familiaris", "details": "in vivo"}, "Cytochrome P450 3A4": {"molecular_target": "Cytochrome P450 3A4 (Homo sapiens, UniProt P08684)", "sequence (P08684 whole entry)": "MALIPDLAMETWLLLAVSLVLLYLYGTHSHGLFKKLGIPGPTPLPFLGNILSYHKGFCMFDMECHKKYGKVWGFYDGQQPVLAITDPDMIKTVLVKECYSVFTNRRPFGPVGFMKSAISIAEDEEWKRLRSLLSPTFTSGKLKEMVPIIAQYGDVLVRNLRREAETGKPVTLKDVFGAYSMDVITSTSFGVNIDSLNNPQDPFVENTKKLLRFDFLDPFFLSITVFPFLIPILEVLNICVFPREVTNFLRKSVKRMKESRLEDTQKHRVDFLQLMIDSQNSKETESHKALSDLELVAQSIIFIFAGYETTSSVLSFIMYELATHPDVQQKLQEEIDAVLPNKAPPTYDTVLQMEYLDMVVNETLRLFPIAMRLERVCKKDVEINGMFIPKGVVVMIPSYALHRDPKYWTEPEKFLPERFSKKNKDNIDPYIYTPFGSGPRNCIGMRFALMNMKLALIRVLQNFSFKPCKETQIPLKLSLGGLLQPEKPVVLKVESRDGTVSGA", "assay": "Drug metabolism in human liver microsomes assessed as fraction of CYP3A4-mediated oxidative metabolism preincubated for 5 mins followed by addition of NADPH regenerating system and measured after 2.5 to 60 mins", "format": "ADME", "method_in_brief": "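Fractions of metabolism attributed to CYP oxidation and UGT glucuronidation were derived from human liver microsomal incubations. For the glucuronidation arm, microsomes were supplemented with the UGT cofactor UDP-glucuronic acid.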"}, "[22]": {"assay": "Ratio of Cmax in telemetered beagle dog at 50 mg/kg administered via oral gavage measured over 24 hrs to IC50 for in vitro inhibition of dog DGAT2", "format": "organism-based, Canis lupus familiaris", "details": "in vivo", "method_in_brief": "(§4)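 Telemetered Beagle dogs given single oral doses (5, 25 and 50 mg kg–1), with systolic and diastolic blood pressure and heart rate monitored after dosing. Cmax is related to the dog DGAT2 enzymatic IC50, which is the geometric mean of at least three replicates.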"}, "[23]": {"molecular_target": "T1, Diacylglycerol O-acyltransferase 2 (Homo sapiens, UniProt Q96PD7)", "T1 sequence (Q96PD7 whole entry)": "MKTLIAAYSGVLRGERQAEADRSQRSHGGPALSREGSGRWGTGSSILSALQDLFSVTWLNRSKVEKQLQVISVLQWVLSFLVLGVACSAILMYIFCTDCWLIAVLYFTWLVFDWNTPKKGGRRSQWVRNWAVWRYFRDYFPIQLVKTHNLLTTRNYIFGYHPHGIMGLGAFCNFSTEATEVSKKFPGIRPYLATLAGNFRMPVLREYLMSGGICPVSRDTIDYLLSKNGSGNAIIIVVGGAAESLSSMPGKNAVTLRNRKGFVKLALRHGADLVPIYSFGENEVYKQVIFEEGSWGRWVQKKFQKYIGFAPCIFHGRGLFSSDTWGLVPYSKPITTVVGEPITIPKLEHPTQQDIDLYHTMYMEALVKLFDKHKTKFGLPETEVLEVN", "assay": "Inhibition of human DGAT2", "method_in_brief": "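IC50 against human DGAT2 in an enzymatic assay, reported as the geometric mean of at least three replicates with SEM.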"}, "[24]": {"molecular_target": "T2, Diacylglycerol O-acyltransferase 2 (Canis lupus familiaris, UniProt A0A8I3NDW2)", "T2 sequence (A0A8I3NDW2 whole entry)": "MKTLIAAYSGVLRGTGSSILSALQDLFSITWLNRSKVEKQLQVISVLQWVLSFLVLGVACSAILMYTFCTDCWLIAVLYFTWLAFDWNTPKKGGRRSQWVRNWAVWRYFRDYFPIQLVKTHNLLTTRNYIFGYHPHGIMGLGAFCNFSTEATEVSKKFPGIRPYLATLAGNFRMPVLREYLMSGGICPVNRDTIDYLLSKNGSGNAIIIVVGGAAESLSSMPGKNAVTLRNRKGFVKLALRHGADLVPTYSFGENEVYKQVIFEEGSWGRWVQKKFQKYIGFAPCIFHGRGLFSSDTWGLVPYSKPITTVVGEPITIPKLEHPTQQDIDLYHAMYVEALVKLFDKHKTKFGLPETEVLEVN", "assay": "Inhibition of dog DGAT2"}, "[25]": {"assay": "Ratio of Cmax in telemetered beagle dog at 25 mg/kg administered via oral gavage measured over 24 hrs to IC50 for in vitro inhibition of dog DGAT2", "format": "organism-based, Canis lupus familiaris", "details": "in vivo", "method_in_brief": "as §4"}},
  "note": "pIC50: −log10 of the molar value.",
  "data": [
    {"smiles": "CS(=O)(=O)O.O=C([C@@H]1CCCN(c2ccc3nc(C4(n5cc(Cl)cn5)CC4)[nH]c3n2)C1)N1CCCC1", "values": [
      {"measurement": "fAUC", "setting": "Rattus norvegicus [1]", "value": 1190, "unit": "ng·h/mL"},
      {"measurement": "fCmax", "setting": "Rattus norvegicus [2]", "value": 18.8, "unit": "µM"},
      {"measurement": "Activity", "setting": "Canis familiaris [3]", "value": "Non-Toxic"},
      {"measurement": "Activity", "setting": "Canis familiaris [4]", "value": "Toxic"},
      {"measurement": "Activity", "setting": "Rattus norvegicus [5]", "value": "Toxic"},
      {"measurement": "fAUC", "setting": "Canis familiaris [6]", "value": 92600, "unit": "ng·h/mL"},
      {"measurement": "Activity", "setting": "Canis familiaris [7]", "value": "Non-Toxic"},
      {"measurement": "Activity", "setting": "Rattus norvegicus [8]", "value": "Toxic"},
      {"measurement": "Activity", "setting": "Canis familiaris [9]", "value": "Non-Toxic"},
      {"measurement": "fAUC", "setting": "Rattus norvegicus [10]", "value": 62500, "unit": "ng·h/mL"},
      {"measurement": "fCmax", "setting": "Rattus norvegicus [11]", "value": 5.47, "unit": "µM"},
      {"measurement": "fCmax", "setting": "Canis familiaris [12]", "value": 6.54, "unit": "µM"},
      {"measurement": "Activity", "setting": "Canis familiaris [13]", "value": "Toxic"},
      {"measurement": "Activity", "setting": "Rattus norvegicus [14]", "value": "Non-Toxic"}
    ]},
    {"smiles": "C[C@@H](c1nc2ccc(N3CCC[C@@H](C(=O)N4CCCC4)C3)nc2[nH]1)n1cc(Cl)cn1", "values": [
      {"measurement": "Activity", "setting": "Canis familiaris [15]", "value": 6, "unit": "mmHg"},
      {"measurement": "bioavailability", "setting": "[16]", "value": 75, "unit": "%"},
      {"measurement": "inhibition", "setting": "Rattus norvegicus [17]", "value": "Dose-dependent effect"},
      {"measurement": "Vd", "setting": "[18]", "value": 0.54, "unit": "L/kg"},
      {"measurement": "fAUC", "setting": "Canis familiaris [19]", "value": 9530, "unit": "ng·h/mL"},
      {"measurement": "fCmax", "setting": "Canis familiaris [20]", "value": 3.76, "unit": "µM"},
      {"measurement": "Activity", "setting": "Canis familiaris [21]", "value": 15, "unit": "bpm"},
      {"measurement": "Ratio", "setting": "Cytochrome P450 3A4", "value": 0.61},
      {"measurement": "Ratio", "setting": "[22]", "value": 110},
      {"measurement": "pIC50", "setting": "[23]", "value": 7.70},
      {"measurement": "pIC50", "setting": "[24]", "value": 7.39},
      {"measurement": "Ratio", "setting": "[25]", "value": 52}
    ]}
  ]
}
